# ChEMBL document CHEMBL3785009, “Oxadiazole-Based Cell Permeable Macrocyclic Transition State Inhibitors of Norovirus 3CL Protease” (J Med Chem, 2016)
# Legend:
# [1] = Inhibition of Norovirus 3C-like protease using Edans-DFHLQGP-Dabcyl fluorogenic substrate after 30 mins as substrate by FRET assay
# In short: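 FRET assay with the fluorogenic substrate derived from NV polyprotein cleavage sites. Compounds tested up to 100 μM. IC50 from at least two independent experiments.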
# Norovirus = assay: Antiviral activity against Norovirus infected in human HG23 cells assessed as reduction in RNA levels after 48 hrs by RT-PCR; assay type: functional, cell-based; conditions: for EC50 / EC90: HG23, 48 h
# In short: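 HG23 cells are Huh-7 cells carrying the NV replicon. Cells were seeded 1 day before treatment with compound (1.0–100 μM) for 48 h. Total RNA was extracted and norovirus and β-actin RNA measured by qRT-PCR. EC50/EC90 derived from % RNA reduction versus mock after β-actin normalization. At least two independent experiments; mean and standard deviation reported.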
# [2] = Cytotoxicity against human HG23 cells by CytoTox96 nonradioactive cytotoxicity assay; assay type: functional
# In short: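 HG23 cells (Huh-7 cells harbouring NV replicon) exposed to compound in serial dilution up to 100 µM; cytotoxicity read with a nonradioactive cytotoxicity kit; CC50 taken as concentration giving 50% cytotoxicity; at least two independent experiments.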
# [3] = Antiviral activity against Murine norovirus1 infected in […] cells assessed as inhibition of virus induced cytopathic effect after 48 hrs by CytoTox96 nonradioactive cytotoxicity assay; conditions: Murine norovirus 1, 48 h
SMILES,IC50 [1] [µM],EC50 (Norovirus) [µM],EC90 (Norovirus) [µM],CC50 [2] [µM],EC50 [3] [µM],Activity (Norovirus)
CC(C)(C)OC(=O)N[C@H]1CCC2=NN=C(CCCCCNC(=O)CC[C@@H](C=O)NC(=O)[C@H](CC3CCCCC3)NC1=O)O2,8.6,51.2,> 100,> 100,> 100,–
CC(C)C[C@@H]1NC(=O)[C@@H](NC(=O)OC(C)(C)C)CCC2=NN=C(CCCNC(=O)CC[C@@H](C=O)NC1=O)O2,21.3,5.9,30.5,> 100,11.1,–
CC(C)C[C@@H]1NC(=O)[C@@H](NC(=O)OC(C)(C)C)CCC2=NN=C(CNC(=O)CC[C@@H](C=O)NC1=O)O2,34.3,18.1,72.7,> 100,> 100,–
CC(C)(C)OC(=O)N[C@H]1CCC2=NN=C(CCCCNC(=O)CC[C@@H](C=O)NC(=O)[C@H](CC3CCCCC3)NC1=O)O2,18.5,6.5,18.2,> 100,10.9,Dose-dependent effect
CC(C)C[C@@H]1NC(=O)[C@@H](NC(=O)OC(C)(C)C)CC2=NN=C(CNC(=O)CC[C@@H](C=O)NC1=O)O2,> 100,19.4,> 100,> 100,> 100,–
CC(C)C[C@@H]1NC(=O)[C@@H](NC(=O)OC(C)(C)C)CCC2=NN=C(CCNC(=O)CC[C@@H](C=O)NC1=O)O2,15.3,2.5,23.4,> 100,9.8,–
CC(C)(C)OC(=O)N[C@H]1CCC2=NN=C(CCCNC(=O)CC[C@@H](C=O)NC(=O)[C@H](CC3CCCCC3)NC1=O)O2,45.1,9.4,73.3,> 100,> 100,–
CC(C)(C)OC(=O)N[C@H]1CCC2=NN=C(CCNC(=O)CC[C@@H](C=O)NC(=O)[C@H](CC3CCCCC3)NC1=O)O2,14.5,5.1,38.2,> 100,19.9,–
